Source: PubChem (several laboratories)
H69AR growth 86K: growth inhibitors of human H69AR lung tumor cells. actives 6% (n = 85,000). AID 598. viability, % at 10 µM. H69AR lung tumor viability, ATP luminescence, 72 h; stronger effect = lower value;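 active = viability at or below 40%; inactive = viability above 40%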;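 also: multidrug resistant small cell line overexpressing MRP-1 efflux transporter; 100% = mean luminescence of untreated control wells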
Fibroblast inh: blocks proliferation of human lung fibroblasts; LL 47 human lung fibroblast viability, ATP luminescence; stronger effect = lower value; AID 719; viability, % at 10 µM; actives 1.1% (n = 85,000);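 active = viability at or below 50% in the single dose screen; inactive = viability above 50%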;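 also: compound exposure lasted 72 h before the ATP readout; 100% = median luminescence of untreated cell-only wells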
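Test system: LL 47 human lung fibroblasts / Incubation: 72 h compound exposure at 37 °C after overnight plating / Technique: luminescent ATP detection, CellTiter-Glo / Compound dosing: 0.1% DMSO in all compound wells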
Pyk2 oligo antag: Pyk2 (human) oligomerization antagonism; z-score (the deposit names both 25 µM and 10 µM); Q14289; Q293 cells, Pyk2 FERM NanoBiT luminescence; stronger effect = lower value; actives 0.83% (n = 99,000);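 active = Z-score of -3 or lower, scaled per plate to the spread of control and sample wells; inactive = z-score above -3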;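 also: negative z-score means lost luminescence so less FERM oligomerization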
Target sequence (Q14289 whole entry, looked up): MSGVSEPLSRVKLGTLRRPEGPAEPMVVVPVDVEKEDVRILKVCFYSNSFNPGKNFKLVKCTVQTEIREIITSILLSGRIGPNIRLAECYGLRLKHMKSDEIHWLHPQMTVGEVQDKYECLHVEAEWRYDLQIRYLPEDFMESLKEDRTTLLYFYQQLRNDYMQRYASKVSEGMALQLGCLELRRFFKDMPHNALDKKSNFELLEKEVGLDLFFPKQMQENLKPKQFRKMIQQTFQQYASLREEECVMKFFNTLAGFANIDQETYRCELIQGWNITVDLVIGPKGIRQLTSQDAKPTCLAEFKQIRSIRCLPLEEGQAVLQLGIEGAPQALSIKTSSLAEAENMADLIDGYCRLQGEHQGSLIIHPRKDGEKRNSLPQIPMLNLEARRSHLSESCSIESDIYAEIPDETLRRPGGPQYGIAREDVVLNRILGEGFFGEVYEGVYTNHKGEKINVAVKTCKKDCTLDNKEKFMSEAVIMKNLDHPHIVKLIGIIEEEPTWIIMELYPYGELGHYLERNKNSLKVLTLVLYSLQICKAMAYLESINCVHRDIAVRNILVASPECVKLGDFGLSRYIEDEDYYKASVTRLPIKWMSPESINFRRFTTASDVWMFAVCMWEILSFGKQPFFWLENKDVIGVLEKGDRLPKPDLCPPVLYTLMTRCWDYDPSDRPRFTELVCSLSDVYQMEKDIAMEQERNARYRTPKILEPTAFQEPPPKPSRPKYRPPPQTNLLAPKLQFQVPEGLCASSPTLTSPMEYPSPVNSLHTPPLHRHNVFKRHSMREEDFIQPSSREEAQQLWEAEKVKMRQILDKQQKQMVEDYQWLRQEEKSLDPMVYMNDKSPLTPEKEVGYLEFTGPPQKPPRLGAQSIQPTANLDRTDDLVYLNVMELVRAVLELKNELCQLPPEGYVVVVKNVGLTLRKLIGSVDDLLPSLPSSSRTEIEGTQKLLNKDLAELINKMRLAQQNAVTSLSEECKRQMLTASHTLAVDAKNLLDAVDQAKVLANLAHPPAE
HUVEC prolif 384: blocks proliferation of human endothelial cells | AID 648 | actives 1.1% (n = 86,000) | HUVEC proliferation, CellTiter-Glo luminescence, 72 h; stronger effect = lower value | viability, % at 10 µM (by protocol);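 active = viability at or below 30%; inactive = viability above 30%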;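 also: 100% = median luminescence of DMSO-only cell control wells on each plate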
MT1-MMP txn act: activates MT1-MMP transcription; HT1080 MT1-MMP promoter luciferase reporter, luminescence, overnight; stronger effect = higher value; activation factor at 10 µM; actives 0.16% (n = 86,000); AID 750;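 active = activation factor of at least 2 for MT1-MMP transcription at 10 µM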
Jurkat viability: reduces viability or proliferation of Jurkat cells; Jurkat E6.1 viability, ATP luminescence, 48 h; inhibition, % at 4 µM; actives 1.2% (n = 56,000);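 active = inhibition above the mean inhibition of all tested compounds plus 3 SD, cut at about 28% in these data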
* = called active by the depositor; . = not tested or not shown. In the library only some 5.9% were active in any assay of this set; here they are far more common.

SMILES | H69AR growth 86K | Fibroblast inh | Pyk2 oligo antag | HUVEC prolif 384 | MT1-MMP txn act | Jurkat viability
c1ccc(-c2cc3n(c2)CCc2ccccc2-3)cc1 | 70.5 | 84.8 | -0.5 | 90.8 | 2.6* | .
CCOC(=O)c1c(C)n(CC(O)c2ccccc2)c2ccc(O)cc12 (centres undefined) | 66.2 | 87.9 | -3.05* | 73.3 | 1.1 | 14.1
COc1cccc(C2c3c(-c4cc(Cl)c(C)cc4O)n[nH]c3C(=O)N2Cc2cccnc2)c1 (centres undefined) | 57.6 | 98.8 | -3.73* | 103.3 | 1 | .
CC(C)CCNC(=O)CN(C(=O)CCC(=O)Nc1ccccn1)c1ccc2c(c1)OCCO2 | 88.8 | 94.7 | 1.9 | 89.7 | 1.2 | .
O=c1cc(O)c2c(=O)n(-c3ccccc3)c3ccccc3c2o1 | 12.4* | 100.0 | 1.46 | 86.7 | 1 | -3.9
COCCN(C(=O)c1ccco1)C(C(=O)NC1CCCC1)c1cccs1 (centres undefined) | 88.5 | 101.9 | 0.62 | 110.8 | 1.2 | .
O=C(Nc1ccccc1C(=O)NCCN1CCOCC1)c1ccco1 | 98.0 | 101.4 | 1.63 | 89.0 | 1.1 | -4.9
CC(C)CCn1nnnc1C(c1ccc(F)cc1)N1CCC(C(N)=O)CC1 (centres undefined) | 87.7 | 101.7 | 0.62 | 101.5 | 1.1 | 2.5
Cc1ccccc1Cn1ccc(NC(=O)c2cnn3c(C(F)(F)F)cc(-c4ccco4)nc23)n1 | 34.0* | 100.4 | -1.81 | 75.1 | 1.2 | 6.2
Cc1cccc(-n2c(SCC(=O)Nc3ccc4c(c3)OCO4)nnc2-c2ccoc2C)c1 | 9.2* | 59.2 | -2.6 | 48.5 | 1 | -2.1
Oc1c(CN2CCCCC2)cc(COCc2ccccc2)c2cccnc12 | . | . | 0.22 | . | . | 33.7*
CC(C)c1ccc(NC(=O)NC2CCN(CC(=O)Nc3cccc4ccccc34)CC2)cc1 | . | . | -0.86 | . | . | .
Cc1nc2sc(C(c3ccc(C(C)C)cc3)N3CCN(CCO)CC3)c(O)n2n1 (centres undefined) | 102.9 | 105.7 | . | 98.4 | 1.1 | -9.2
CN(Cc1ccccc1)S(=O)(=O)c1ccc(C(=O)Nc2nnc(C3CC3)o2)cc1 | . | . | -2.15 | . | 1.2 | 100.3*
CCOC(=O)Cc1c(C)nc2c(-c3ccccc3)c(C)[nH]n2c1=O | 87.7 | 92.0 | 1.05 | 94.8 | 1.1 | .
CCN(CC)c1ccc2cc(-c3nc4ccccc4n3C)c(=O)oc2c1 | 20.3* | 50.7 | -1.38 | 20.8* | 0.7 | 98.8*
COc1ccc(N=CC2=C(Nc3ccc(OC)cc3)c3c(C)nn(-c4ccccn4)c3CC2)cc1 | 39.0* | 71.0 | . | 3.0* | 1.3 | .
CCOC(=O)CC(=O)CSc1nc2ccccc2c(=O)n1-c1ccc(C(=O)NCCOC)cc1 | 92.9 | 107.9 | -0.23 | 91.3 | 1.1 | .
Nc1ccc(C(=O)c2ccccc2C(=O)O)cc1Cl | 90.9 | 99.5 | 0.58 | 48.5 | 1 | -5.7
O=C(Nc1cccc(Cl)c1)c1csc(-c2ccccc2)n1 | . | . | -1.3 | . | . | .
CCOC(=O)c1ccc(Nc2nc(C(=O)OCC)nc3ccccc23)cc1 | 37.7* | 103.4 | -2.88 | 69.8 | 1 | .
OCCN1CCN(c2nc(-c3ccccc3)nc3c2oc2ccccc23)CC1 | 23.7* | 19.9* | -1.75 | 11.8* | 0.9 | 10.9
COC(=O)[C@@]1(Cc2ccc(F)cc2)[C@H]2c3cc(C(=O)N(C)C)n(Cc4ccc(C(F)(F)F)nc4)c3C[C@H]2CN1C(=O)c1ccccc1 | . | . | . | . | 1.2 | .
CCOc1ccccc1N1CCN(Cc2cccc(OC)c2O)CC1 | 88.0 | 100.6 | -0.39 | 107.7 | 1 | 3.9
CC1=CC(C)(C)N(S(=O)(=O)c2ccc(F)cc2)c2ccc(C)cc21 | 21.7* | 50.9 | -0.42 | 59.9 | 0.5 | .
SMILES | H69AR growth 86K | Fibroblast inh | Pyk2 oligo antag | HUVEC prolif 384 | MT1-MMP txn act | Jurkat viability
COc1ccc(/C=N/n2cnnc2)cc1COc1ccccn1 | 101.3 | 103.4 | 0.78 | 108.4 | 1.2 | 10.9
COC(=O)C1(CC(C)C)C=CC[N+]1(C)C (centres undefined) | . | . | . | . | 1.1 | .
CCOC(=O)C1=C(c2ccccc2)NC(SCC)=C(C#N)C1c1cccnc1 (centres undefined) | . | . | -0.86 | . | . | .
CN1CC(c2ccccc2)C2(SC(=S)N(Cc3ccco3)C2=O)C12C(=O)Nc1ccccc12 (centres undefined) | 1.6* | 92.6 | -2.87 | 49.6 | 1.1 | .
CCOC(=O)Cc1csc(NC(=O)CCCCCN2C(=O)c3ccccc3C2=O)n1 | 98.3 | 95.7 | -0.5 | 114.1 | 1 | .
C[C@H](CS)C(=O)N1CCC[C@H]1C(=O)O | 96.2 | 96.3 | . | 97.5 | 1.1 | .
O=[N+]([O-])/C=C/c1c(OCc2ccccc2)ccc2ccccc12 | 2.8* | 7.6* | 1.51 | 26.8* | 1.1 | .
COc1ccc(NC(=O)Nc2nnc(-c3ccccc3SCc3ccccc3)s2)cc1 | 48.0 | 94.9 | -0.95 | 69.4 | 1.3 | .
CC(C)C(c1nnnn1Cc1ccc(F)cc1)N1CCN(C(=O)c2ccco2)CC1 (centres undefined) | 93.8 | 88.6 | 0.28 | 98.8 | 1.1 | 1.5
Cc1ccc(C2(c3ccc(C)cc3)CC2C(=O)Nc2ccc([N+](=O)[O-])cc2O)cc1 (centres undefined) | . | . | -3.36* | . | . | .
CCN(CC)S(=O)(=O)c1ccc2oc(C(=O)O)c(C)c2c1 | 96.7 | 90.4 | 0.36 | 99.1 | 1.3 | -2.9
ONC(=Nc1ccc(Cl)cc1)c1ccccc1 | . | . | -0.73 | . | . | .
Cc1ccc(NC(=S)N(C)Cc2cn(C)c3ccccc23)cc1 | . | . | -0.08 | . | . | .
Cc1ccccc1NC(=O)CSC1=C(C#N)C(c2ccsc2)CC(=O)N1 (centres undefined) | 16.7* | 79.9 | -0.35 | 75.7 | . | .
Cc1cccc(N2CC(C(=O)OCC(=O)c3ccc(OC(=O)c4cccs4)cc3)CC2=O)c1C (centres undefined) | . | . | -0.21 | . | . | .
Cc1ccc(CNc2nc3ccccc3n3nnnc23)cc1 | 29.6* | 100.1 | -0.14 | 89.3 | 1.4 | -13.6
COc1cc2c3nnc(-c4ccc(F)cc4)c-3cn(Cc3ccc(F)cc3)c2cc1OC | -0.4* | 10.2* | . | 2.6* | . | .
COc1ccc(OC)c(C(=O)c2oc3ccccc3c2NC(C)=O)c1 | 22.0* | . | -0.41 | 88.5 | 1 | 4.1
Cc1ccc(S(=O)(=O)N(C)CC(=O)N2CCCC2)cc1 | 108.9 | 93.2 | 0.7 | 94.1 | 1 | .
COc1ccc(N2CCN(C(c3ccccc3OC)c3nnnn3Cc3ccco3)CC2)cc1 (centres undefined) | 82.2 | 101.8 | -3.22* | 104.0 | 1.1 | 0.1
COc1ccc(NC(=O)/C(Cl)=C(/Cl)S(=O)(=O)Cc2ccc(C)cc2)cn1 | 93.8 | 2.3* | 0.16 | 5.4* | . | .
O=[N+]([O-])c1ccc(Sc2nccn2Cc2ccccc2)c([N+](=O)[O-])c1 | . | . | -0.59 | . | . | .
COC(=O)c1ccc(/C(O)=C(\C#N)c2nc3ccccc3s2)cc1 | 31.7* | 93.8 | 0.59 | 50.4 | 1.5 | 0.6
COc1cc(C2c3c(-c4cc(Cl)c(C)cc4O)n[nH]c3C(=O)N2Cc2cccnc2)ccc1O (centres undefined) | 85.6 | 91.6 | -4.75* | 99.1 | 1.2 | 0.3
COc1ccccc1N1CCN(Cc2cc(Br)c(O)c3ncccc23)CC1 | 19.7* | 3.2* | . | 31.6 | 0.7 | 60.8*
